Data taken from ChEMBL document CHEMBL5325511, “Discovery of N-(4-(Aminomethyl)phenyl)-5-methylpyrimidin-2-amine Derivatives as Potent and Selective JAK2 Inhibitors” (ACS Med Chem Lett, 2023).

What was measured:
[1] = Tmax in Sprague-Dawley rat at 5 mg/kg, po measured upto 24 hrs by LC-MS/MS analysis; format: ADME, organism-based; settings: in vivo, po, 5 mg/kg, 24 h
Outline: (§1)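 Sprague–Dawley rats, n = 5 per group, dosed at 5 mg/kg as a solution in 2% ethanol and 1% Tween 80, pH 5.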

[2] = Clearance in Sprague-Dawley rat at 5 mg/kg, po measured upto 24 hrs by LC-MS/MS analysis; format: ADME, organism-based; settings: in vivo
Outline: (§2)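 Sprague–Dawley rats, n = 5, dosed at 5 mg/kg as a solution in 2% ethanol and 1% Tween 80, pH 5.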

[3] = Selectivity ratio of IC50 for FLT3 (unknown origin) to IC50 for JAK2 (unknown origin)
[4] = biological target: Non-receptor tyrosine-protein kinase TYK2 (Homo sapiens, UniProt P29597); assay: Inhibition of TYK2 (unknown origin) in presence of Mg/ATP mixture by [gamma p33]-ATP based radiometric assay
[5] = biological target: T1, Receptor-type tyrosine-protein kinase FLT3 (Homo sapiens, UniProt P36888); assay: Inhibition of FLT3 in human MOLM-13 cells; format: cell-based
T1 sequence (P36888 whole entry): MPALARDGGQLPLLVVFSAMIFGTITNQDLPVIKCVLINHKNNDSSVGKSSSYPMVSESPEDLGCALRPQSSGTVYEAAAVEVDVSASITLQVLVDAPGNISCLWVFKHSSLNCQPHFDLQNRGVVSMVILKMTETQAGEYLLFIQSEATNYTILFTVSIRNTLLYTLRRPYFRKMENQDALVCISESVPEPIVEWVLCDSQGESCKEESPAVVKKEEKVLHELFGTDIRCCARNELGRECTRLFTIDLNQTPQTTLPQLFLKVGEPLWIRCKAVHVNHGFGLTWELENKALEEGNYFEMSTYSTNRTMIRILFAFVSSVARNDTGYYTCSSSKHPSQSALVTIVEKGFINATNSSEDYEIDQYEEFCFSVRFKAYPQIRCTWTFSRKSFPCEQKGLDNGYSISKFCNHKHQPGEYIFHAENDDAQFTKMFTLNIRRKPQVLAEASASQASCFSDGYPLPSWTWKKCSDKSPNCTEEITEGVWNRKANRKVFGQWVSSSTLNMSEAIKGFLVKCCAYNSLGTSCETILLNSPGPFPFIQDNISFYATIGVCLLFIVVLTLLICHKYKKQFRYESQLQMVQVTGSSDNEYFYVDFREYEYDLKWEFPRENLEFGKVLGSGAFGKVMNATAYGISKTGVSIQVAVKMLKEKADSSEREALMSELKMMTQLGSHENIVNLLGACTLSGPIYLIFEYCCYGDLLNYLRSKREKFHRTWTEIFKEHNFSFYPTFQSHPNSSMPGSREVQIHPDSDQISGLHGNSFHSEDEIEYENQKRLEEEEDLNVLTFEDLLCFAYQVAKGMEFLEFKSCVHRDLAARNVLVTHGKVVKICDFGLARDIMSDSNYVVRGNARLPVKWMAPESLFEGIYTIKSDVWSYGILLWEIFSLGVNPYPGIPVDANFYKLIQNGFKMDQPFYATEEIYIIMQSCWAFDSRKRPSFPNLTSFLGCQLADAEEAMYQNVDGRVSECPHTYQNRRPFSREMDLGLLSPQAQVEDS
Outline: (§3)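 Cell proliferation assay. IC50 is the concentration that inhibits proliferation by 50%, taken from dose–response curves. Mean ± SEM of at least three independent experiments.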

[6] = biological target: T2, Tyrosine-protein kinase JAK3 (Homo sapiens, UniProt P52333); assay: Inhibition of JAK3 (unknown origin) in presence of Mg/ATP mixture by [gamma p33]-ATP based radiometric assay
T2 sequence (P52333 whole entry): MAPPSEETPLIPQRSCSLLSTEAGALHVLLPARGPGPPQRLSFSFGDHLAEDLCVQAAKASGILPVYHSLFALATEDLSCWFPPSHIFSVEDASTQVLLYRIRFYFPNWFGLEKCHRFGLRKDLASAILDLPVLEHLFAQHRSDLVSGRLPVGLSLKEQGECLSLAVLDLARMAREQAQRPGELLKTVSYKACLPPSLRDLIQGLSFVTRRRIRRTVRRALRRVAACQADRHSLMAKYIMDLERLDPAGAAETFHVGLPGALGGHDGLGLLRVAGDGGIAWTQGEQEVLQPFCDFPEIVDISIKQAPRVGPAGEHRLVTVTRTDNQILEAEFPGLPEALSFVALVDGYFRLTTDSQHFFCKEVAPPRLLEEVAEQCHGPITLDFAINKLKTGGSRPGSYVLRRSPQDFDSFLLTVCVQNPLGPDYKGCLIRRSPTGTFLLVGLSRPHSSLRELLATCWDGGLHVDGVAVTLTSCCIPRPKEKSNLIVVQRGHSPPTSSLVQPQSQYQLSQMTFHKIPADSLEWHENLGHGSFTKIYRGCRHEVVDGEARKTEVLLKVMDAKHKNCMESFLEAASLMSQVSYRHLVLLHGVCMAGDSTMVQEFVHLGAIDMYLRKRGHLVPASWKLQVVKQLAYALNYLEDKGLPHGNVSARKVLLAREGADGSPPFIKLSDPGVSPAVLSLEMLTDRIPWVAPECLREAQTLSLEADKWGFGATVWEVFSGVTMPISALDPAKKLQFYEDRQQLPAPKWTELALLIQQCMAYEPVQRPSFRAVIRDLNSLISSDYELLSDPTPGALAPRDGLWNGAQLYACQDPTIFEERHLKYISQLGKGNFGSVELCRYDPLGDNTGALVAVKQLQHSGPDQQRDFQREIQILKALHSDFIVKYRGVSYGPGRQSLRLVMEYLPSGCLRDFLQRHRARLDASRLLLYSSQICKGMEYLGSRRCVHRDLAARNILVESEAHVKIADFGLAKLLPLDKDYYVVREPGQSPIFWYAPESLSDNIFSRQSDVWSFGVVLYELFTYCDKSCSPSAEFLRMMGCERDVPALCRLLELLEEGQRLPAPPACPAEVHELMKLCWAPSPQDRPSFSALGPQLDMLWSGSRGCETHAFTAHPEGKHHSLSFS

[7] = biological target: Tyrosine-protein kinase JAK2 (Mus musculus, UniProt Q62120, V617F); assay: Inhibition of JAK2 V617F mutant in mouse BaF3 cells; format: cell-based; outline: as §3
[8] = Selectivity ratio of IC50 for TYK2 (unknown origin) to IC50 for JAK2 (unknown origin)
[9] = Metabolic stability in human liver microsomes assessed as half life; format: ADME, Microsome
[10] = biological target: Tyrosine-protein kinase JAK2 (Homo sapiens, UniProt O60674, V617F); assay: Inhibition of JAK2 V617F mutant in human SET2 cells; format: cell-based; outline: as §3
[11] = biological target: T1, Receptor-type tyrosine-protein kinase FLT3; assay: Inhibition of FLT3 (unknown origin) in presence of Mg/ATP mixture by [gamma p33]-ATP based radiometric assay
Outline: (§4)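 IC50 values determined by Eurofins Discovery.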

[12] = AUC(0 to t) in Sprague-Dawley rat at 5 mg/kg, po measured upto 24 hrs by LC-MS/MS analysis; format: ADME, organism-based; parameters: time < 24 hrs, dose 5 mg/kg, route po; settings: in vivo; outline: as §2
[13] = biological target: T3, Tyrosine-protein kinase JAK2 (Homo sapiens, UniProt O60674); assay: Inhibition of JAK2 (unknown origin) in presence of Mg/ATP mixture by [gamma p33]-ATP based radiometric assay; outline: as §4
[14] = Selectivity ratio of IC50 for JAK3 (unknown origin) to IC50 for JAK2 (unknown origin)
[15] = biological target: Tyrosine-protein kinase JAK1 (Homo sapiens, UniProt P23458); assay: Inhibition of JAK1 (unknown origin) in presence of Mg/ATP mixture by [gamma p33]-ATP based radiometric assay; outline: as §4
[16] = Half life in Sprague-Dawley rat at 5 mg/kg, po measured upto 24 hrs by LC-MS/MS analysis; format: ADME, organism-based; settings: in vivo, po, 5 mg/kg, 24 h; outline: as §2
[17] = Oral bioavailability in Sprague-Dawley rat at 5 mg/kg measured upto 24 hrs by LC-MS/MS analysis; format: ADME, organism-based; settings: in vivo; outline: as §1
[18] = Cmax in Sprague-Dawley rat at 5 mg/kg, po measured upto 24 hrs by LC-MS/MS analysis; format: ADME, organism-based; parameters: dose 5 mg/kg, time < 24 hrs, route po; settings: in vivo, 24 h; outline: as §2
[19] = biological target: T3, Tyrosine-protein kinase JAK2; assay: Inhibition of human JAK2 JH1 expressed in baculovirus infected Sf9 cells assessed as residual activity at 100 nM relative to control

T3 sequence (O60674 whole entry): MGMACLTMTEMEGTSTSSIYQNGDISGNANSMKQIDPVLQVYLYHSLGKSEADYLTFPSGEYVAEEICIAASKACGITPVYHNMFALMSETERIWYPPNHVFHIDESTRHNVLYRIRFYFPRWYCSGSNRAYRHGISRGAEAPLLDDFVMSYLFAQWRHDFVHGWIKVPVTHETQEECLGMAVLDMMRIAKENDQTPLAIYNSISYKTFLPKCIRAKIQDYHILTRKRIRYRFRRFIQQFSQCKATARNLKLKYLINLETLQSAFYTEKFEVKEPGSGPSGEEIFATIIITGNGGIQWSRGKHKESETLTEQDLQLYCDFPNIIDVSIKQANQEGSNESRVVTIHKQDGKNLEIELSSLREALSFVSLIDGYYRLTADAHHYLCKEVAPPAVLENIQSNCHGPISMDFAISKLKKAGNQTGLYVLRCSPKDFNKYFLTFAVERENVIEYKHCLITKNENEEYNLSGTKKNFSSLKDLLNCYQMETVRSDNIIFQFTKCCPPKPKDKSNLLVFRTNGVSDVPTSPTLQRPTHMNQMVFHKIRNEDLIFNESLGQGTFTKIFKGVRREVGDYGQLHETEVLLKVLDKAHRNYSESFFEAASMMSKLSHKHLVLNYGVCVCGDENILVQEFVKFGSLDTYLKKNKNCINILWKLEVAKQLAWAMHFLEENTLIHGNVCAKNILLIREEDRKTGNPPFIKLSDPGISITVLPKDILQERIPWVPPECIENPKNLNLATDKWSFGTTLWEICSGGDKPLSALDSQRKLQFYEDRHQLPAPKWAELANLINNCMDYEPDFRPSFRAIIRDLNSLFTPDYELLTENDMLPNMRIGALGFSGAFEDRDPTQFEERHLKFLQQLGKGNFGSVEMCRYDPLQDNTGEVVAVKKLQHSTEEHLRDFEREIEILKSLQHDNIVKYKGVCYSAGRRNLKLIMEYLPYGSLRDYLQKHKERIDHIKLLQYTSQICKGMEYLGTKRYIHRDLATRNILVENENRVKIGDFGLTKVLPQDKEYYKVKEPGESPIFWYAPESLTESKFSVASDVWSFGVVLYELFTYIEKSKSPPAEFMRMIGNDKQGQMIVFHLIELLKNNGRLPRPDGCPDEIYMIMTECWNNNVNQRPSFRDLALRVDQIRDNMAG
Tyrosine-protein kinase JAK1, sequence (P23458 whole entry): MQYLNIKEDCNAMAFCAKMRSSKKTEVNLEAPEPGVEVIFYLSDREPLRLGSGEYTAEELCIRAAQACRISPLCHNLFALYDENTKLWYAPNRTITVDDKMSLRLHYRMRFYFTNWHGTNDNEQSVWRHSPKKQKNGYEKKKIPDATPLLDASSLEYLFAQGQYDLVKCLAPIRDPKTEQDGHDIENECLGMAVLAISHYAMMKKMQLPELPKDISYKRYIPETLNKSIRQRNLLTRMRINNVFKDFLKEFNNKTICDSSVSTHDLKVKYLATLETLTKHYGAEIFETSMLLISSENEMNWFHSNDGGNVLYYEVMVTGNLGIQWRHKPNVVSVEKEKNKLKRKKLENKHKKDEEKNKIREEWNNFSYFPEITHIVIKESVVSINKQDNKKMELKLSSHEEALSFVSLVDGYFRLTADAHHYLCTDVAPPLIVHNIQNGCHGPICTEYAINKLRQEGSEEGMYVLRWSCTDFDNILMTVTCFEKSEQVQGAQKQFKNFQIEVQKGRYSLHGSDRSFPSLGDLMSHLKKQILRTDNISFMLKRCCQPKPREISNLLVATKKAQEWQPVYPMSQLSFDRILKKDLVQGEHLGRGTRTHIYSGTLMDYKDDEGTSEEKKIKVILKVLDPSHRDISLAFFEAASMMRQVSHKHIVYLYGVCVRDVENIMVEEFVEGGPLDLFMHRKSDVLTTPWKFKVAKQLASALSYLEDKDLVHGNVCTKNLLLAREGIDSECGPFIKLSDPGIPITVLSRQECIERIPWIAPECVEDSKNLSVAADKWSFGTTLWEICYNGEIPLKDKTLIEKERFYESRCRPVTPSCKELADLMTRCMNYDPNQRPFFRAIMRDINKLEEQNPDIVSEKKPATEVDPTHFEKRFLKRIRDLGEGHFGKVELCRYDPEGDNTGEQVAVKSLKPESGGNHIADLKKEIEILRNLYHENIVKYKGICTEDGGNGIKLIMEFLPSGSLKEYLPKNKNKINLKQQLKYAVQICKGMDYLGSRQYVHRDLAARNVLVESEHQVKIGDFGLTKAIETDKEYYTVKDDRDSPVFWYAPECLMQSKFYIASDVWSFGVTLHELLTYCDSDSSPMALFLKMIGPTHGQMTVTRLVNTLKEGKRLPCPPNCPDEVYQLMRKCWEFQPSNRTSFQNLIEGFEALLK
Tyrosine-protein kinase JAK2 (Mus musculus, UniProt Q62120, V617F), sequence (Q62120 as listed by the source V617F): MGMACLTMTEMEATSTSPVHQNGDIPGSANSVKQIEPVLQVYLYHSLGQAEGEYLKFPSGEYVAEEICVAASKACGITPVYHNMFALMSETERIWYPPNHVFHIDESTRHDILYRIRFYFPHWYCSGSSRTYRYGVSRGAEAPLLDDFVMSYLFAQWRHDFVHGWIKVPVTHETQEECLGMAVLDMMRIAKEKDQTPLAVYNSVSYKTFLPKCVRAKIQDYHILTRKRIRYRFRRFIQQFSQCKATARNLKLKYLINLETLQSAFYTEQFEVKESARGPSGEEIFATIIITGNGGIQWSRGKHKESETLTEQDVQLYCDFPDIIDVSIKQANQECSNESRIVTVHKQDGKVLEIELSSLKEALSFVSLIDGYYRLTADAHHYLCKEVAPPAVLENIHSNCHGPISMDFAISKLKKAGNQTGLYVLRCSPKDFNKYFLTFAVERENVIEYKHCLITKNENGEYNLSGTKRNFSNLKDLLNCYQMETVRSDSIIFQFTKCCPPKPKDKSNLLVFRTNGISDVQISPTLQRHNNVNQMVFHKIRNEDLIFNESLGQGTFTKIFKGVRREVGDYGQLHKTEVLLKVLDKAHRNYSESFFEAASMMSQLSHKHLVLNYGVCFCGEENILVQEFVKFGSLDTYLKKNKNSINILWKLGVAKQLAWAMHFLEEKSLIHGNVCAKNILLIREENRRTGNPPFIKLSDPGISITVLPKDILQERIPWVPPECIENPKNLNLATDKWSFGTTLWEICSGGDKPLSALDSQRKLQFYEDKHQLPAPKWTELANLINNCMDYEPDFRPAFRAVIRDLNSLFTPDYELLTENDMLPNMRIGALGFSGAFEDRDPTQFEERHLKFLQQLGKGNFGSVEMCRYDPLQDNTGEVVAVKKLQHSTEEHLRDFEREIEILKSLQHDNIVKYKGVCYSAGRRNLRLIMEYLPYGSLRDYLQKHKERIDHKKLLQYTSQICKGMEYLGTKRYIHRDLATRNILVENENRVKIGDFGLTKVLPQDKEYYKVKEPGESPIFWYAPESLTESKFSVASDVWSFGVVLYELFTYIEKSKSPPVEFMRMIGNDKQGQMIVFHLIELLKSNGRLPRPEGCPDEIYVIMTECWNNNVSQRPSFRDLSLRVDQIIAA
Non-receptor tyrosine-protein kinase TYK2, sequence (P29597 whole entry): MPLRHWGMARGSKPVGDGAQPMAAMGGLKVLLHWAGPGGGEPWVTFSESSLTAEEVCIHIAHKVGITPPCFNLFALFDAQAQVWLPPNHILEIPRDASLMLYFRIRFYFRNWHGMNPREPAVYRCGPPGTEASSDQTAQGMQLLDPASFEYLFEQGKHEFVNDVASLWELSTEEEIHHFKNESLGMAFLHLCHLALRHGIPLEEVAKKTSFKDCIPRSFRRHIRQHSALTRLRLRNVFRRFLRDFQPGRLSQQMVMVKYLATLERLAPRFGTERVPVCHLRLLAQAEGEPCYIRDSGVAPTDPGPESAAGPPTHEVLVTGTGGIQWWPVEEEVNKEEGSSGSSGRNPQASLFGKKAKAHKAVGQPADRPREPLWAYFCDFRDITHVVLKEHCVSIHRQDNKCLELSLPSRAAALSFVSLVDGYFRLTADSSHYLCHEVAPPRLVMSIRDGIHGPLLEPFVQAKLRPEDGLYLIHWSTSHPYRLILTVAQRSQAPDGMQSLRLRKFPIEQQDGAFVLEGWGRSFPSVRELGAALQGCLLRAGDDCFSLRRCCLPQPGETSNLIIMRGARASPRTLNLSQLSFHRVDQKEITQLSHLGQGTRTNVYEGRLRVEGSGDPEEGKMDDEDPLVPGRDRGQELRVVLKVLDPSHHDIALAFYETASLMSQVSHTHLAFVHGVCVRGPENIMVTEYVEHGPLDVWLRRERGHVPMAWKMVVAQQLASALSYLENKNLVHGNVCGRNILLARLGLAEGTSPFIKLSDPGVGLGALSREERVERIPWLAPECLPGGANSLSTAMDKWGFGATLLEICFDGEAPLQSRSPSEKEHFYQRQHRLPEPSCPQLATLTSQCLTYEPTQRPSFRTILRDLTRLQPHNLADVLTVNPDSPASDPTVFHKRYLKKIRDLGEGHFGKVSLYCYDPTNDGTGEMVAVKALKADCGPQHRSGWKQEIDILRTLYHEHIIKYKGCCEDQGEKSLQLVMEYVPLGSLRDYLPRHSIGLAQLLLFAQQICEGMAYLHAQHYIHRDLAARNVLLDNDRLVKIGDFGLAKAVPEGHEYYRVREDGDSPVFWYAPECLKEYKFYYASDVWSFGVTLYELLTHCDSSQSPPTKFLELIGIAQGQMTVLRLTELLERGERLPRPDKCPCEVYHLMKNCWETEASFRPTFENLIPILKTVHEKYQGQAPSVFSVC
Tyrosine-protein kinase JAK2 (Homo sapiens, UniProt O60674, V617F), sequence (O60674 whole entry V617F): as the sequence (O60674 whole entry) above, with V617F counted along it

Tmax [1]: 1.6 h
CL [2]: 355 mL/min/kg
Ratio IC50 [3]: 59.4
IC50 [4]: 204 nM
IC50 [5]: 1250 nM
IC50 [6]: 265 nM
IC50 [7]: 53.3 nM
Ratio IC50 [8]: 40.8
half-life [9]: > 2 h
IC50 [10]: 109 nM
IC50 [11]: 297 nM
AUCt [12]: 2011.6 ng·h/mL
IC50 [13]: 5 nM
Ratio IC50 [14]: 53
IC50 [15]: 178 nM
t1/2 [16]: 3.5 h
bioavailability [17]: 40.5%
Cmax [18]: 89.3 ng/mL
Activity [19]: 1%
SMILES: Cc1cnc(Nc2ccc(CNS(=O)(=O)C3CC3)cc2)nc1-c1cnn(C(C)C)c1
